Calls of active or inactive are those of the source. The calls are words filed in the database; no cut-off is given here.
Experiments:
[1] = system: HEK293; assay: Activation of GAL4 fused human RXR expressed in HEK293 cells at 10 uM after 24 hrs by luciferase reporter gene assay
[2] = Agonist activity at LXR in human HepG2 cells assessed as upregulation of SREBP1c mRNA levels at 10 uM after 6 hrs by qPCR analysis; format: cell-based
Outline: (§1)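 HepG2 cells treated with ligand (10 μM). Total RNA was extracted with TRIZOL; 2 µg was reverse-transcribed (1 h, 42 °C). SREBP1c, FASN and SCD1 transcripts were measured by qPCR. Mean ± SD of three biological samples; ANOVA with Dunnett's test.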

[3] = Agonist activity at LXR in human U937 cells assessed as upregulation of SREBP1c mRNA levels at 10 uM after 6 hrs by qPCR analysis; format: cell-based
Outline: (§2)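 U937 cells, 3x10⁶ in 10 ml RPMI with 10% FBS, differentiated with PMA 10 ng/ml for 72 h at 37 °C, then treated with ligand (10 μM) for 6 h. Total RNA was isolated with TRIZOL; 2 µg was reverse-transcribed for 1 h at 42 °C. Transcripts were measured by qPCR. Mean ± SD of three biological samples; ANOVA with Dunnett's test.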

[4] = organism: Homo sapiens; assay: Agonist activity at LXR in human U937 cells assessed as upregulation of ABCA1 mRNA levels at 10 uM after 6 hrs by qPCR analysis; format: cell-based
Outline: as §2

[5] = Agonist activity at LXR in human U937 cells assessed as upregulation of FASN mRNA levels at 10 uM after 6 hrs by qPCR analysis; format: cell-based
Outline: as §2

[6] = Agonist activity at LXR in human HepG2 cells assessed as upregulation of FASN mRNA levels at 10 uM after 6 hrs by qPCR analysis; format: cell-based
Outline: as §1

[7] = Agonist activity at LXR in human U937 cells assessed as upregulation of SCD1 mRNA levels at 10 uM after 6 hrs by qPCR analysis relative to control; format: cell-based; details: human, 6 h, 10 µM
Outline: as §2

[8] = molecular target: T1, Peroxisome proliferator-activated receptor gamma (Homo sapiens) (UniProt P37231); assay: Activation of GAL4 fused human PPARgamma expressed in HEK293 cells at 10 uM after 24 hrs by luciferase reporter gene assay
T1 sequence (whole entry): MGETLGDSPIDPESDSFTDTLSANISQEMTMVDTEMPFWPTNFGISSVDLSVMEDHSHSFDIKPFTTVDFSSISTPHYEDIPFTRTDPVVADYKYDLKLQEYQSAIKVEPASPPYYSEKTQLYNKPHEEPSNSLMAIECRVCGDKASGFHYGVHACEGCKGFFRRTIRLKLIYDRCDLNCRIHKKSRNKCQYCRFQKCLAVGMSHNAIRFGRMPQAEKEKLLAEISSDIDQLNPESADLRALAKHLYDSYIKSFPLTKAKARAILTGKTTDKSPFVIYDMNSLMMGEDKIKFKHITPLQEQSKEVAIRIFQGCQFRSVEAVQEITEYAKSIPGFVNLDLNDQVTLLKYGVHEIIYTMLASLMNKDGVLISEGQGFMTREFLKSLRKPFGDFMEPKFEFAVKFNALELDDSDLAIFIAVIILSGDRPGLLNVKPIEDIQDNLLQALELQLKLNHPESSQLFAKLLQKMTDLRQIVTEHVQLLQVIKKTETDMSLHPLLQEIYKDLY

[9] = Agonist activity at LXR in human HepG2 cells assessed as upregulation of SCD1 mRNA levels at 10 uM after 6 hrs by qPCR analysis; format: cell-based
Outline: as §1

[10] = molecular target: T2, Bile acid receptor (Homo sapiens) (UniProt Q96RI1); assay: Activation of GAL4 fused human FXR expressed in HEK293 cells at 10 uM by luciferase reporter gene assay
T2 sequence (whole entry): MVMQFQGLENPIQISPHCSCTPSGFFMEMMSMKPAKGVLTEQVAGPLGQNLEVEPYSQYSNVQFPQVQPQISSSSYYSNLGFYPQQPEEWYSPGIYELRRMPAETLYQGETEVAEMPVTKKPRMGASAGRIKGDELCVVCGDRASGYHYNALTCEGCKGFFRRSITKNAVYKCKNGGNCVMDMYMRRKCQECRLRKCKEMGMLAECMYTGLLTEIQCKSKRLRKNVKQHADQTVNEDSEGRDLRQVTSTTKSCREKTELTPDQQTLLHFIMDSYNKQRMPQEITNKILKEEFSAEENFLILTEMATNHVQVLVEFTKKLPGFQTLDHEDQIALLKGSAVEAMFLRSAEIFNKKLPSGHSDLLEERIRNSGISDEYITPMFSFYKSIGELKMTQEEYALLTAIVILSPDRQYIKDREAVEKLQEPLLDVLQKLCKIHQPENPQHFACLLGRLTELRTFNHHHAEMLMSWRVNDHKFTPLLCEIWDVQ

[11] = molecular target: T3, Nuclear receptor subfamily 1 group I member 2 (Homo sapiens, UniProt O75469); assay: Activation of GAL4 fused human PXR expressed in HEK293 cells at 10 uM by luciferase reporter gene assay; details: hek293, 10 µM
T3 sequence (O75469 whole entry): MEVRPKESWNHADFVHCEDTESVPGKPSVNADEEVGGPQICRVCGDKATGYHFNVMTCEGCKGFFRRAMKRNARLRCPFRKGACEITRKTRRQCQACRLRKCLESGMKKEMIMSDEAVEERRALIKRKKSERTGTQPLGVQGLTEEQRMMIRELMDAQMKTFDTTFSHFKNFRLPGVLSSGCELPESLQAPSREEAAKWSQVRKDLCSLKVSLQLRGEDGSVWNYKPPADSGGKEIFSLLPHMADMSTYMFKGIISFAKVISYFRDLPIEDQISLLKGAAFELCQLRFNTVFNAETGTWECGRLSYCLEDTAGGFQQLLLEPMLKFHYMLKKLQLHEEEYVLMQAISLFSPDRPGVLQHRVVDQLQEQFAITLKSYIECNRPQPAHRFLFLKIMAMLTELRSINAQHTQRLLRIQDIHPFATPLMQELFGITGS

[12] = molecular target: T4, Oxysterols receptor LXR-alpha (Homo sapiens) (UniProt Q13133); assay: Activation of GAL4 fused human LXR alpha expressed in HEK293 cells after 24 hrs by luciferase reporter gene assay relative to 22R-HC; format: cell-based
T4 sequence (whole entry): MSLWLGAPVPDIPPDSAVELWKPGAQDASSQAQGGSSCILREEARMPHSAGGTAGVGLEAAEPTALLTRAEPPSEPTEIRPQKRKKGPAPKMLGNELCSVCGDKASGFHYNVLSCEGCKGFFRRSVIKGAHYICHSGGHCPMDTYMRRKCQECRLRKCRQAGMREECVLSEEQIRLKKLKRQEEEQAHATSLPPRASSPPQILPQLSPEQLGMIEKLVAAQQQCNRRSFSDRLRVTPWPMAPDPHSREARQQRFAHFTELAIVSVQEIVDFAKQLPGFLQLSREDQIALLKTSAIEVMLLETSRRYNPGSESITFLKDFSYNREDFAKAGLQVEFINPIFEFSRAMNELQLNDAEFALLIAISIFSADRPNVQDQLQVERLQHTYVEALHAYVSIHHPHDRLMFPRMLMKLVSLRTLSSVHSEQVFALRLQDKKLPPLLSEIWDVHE
Outline: (§3)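 HEK293 cells carrying the Gal4-LXR-α or Gal4-LXR-β chimera plus the pMH100X4-TK-luc and Renilla reporters. Treatment started 6 h post-transfection and ran 24 h. Dual luciferase read-out. Efficacy is given as % of the response to 8 μM 22R-HC, ± SD, from three to five independent experiments.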

[13] = molecular target: T5, Oxysterols receptor LXR-beta (Homo sapiens) (UniProt P55055); assay: Activation of GAL4 fused human LXR beta expressed in HEK293 cells after 24 hrs by luciferase reporter gene assay relative to 22R-HC; format: cell-based
T5 sequence (whole entry): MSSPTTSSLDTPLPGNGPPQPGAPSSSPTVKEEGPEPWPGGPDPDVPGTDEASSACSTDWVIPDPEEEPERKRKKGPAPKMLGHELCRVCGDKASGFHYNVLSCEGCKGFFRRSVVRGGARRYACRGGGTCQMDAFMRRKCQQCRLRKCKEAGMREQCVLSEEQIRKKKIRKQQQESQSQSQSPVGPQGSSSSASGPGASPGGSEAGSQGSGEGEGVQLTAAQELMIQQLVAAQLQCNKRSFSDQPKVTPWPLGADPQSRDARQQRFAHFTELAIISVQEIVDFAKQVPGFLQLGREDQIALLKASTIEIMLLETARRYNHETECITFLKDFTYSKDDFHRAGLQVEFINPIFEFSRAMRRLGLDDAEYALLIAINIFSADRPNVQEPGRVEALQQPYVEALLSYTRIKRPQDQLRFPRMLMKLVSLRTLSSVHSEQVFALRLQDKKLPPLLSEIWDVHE
Outline: as §3

[14] = molecular target: T6, Oxysterols receptor LXR-beta (Homo sapiens, UniProt P55055); assay: Activation of GAL4 fused human LXR beta expressed in HEK293 cells after 24 hrs by luciferase reporter gene assay; format: cell-based
T6 sequence (P55055 whole entry): T5 sequence (whole entry)
Outline: (§4)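 HEK293 cells (4x10⁴/well), grown in DMEM with 10% FBS at 37 °C under 5% CO₂, transiently co-transfected with pMH100X4-TK-luc, Renilla and the Gal4-LXR-α or Gal4-LXR-β plasmid. Dosing began 6 h after transfection and lasted 24 h, at 32, 16, 8, 4, 2 and 1 μM. Dual luciferase read-out. EC50 came from dose-response curves, averaged over three to five independent experiments, ± SD.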

[15] = molecular target: T7, Oxysterols receptor LXR-alpha (Homo sapiens, UniProt Q13133); assay: Activation of GAL4 fused human LXR alpha expressed in HEK293 cells after 24 hrs by luciferase reporter gene assay; format: cell-based
T7 sequence (Q13133 whole entry): T4 sequence (whole entry)
Outline: as §4

[16] = organism: Homo sapiens; assay: Agonist activity at LXR in human U937 cells assessed as downregulation of LPS-induced CCL2 mRNA expression at 10 uM after 6 hrs by qPCR analysis; format: cell-based
Outline: (§5)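 PMA-differentiated U937 cells (10 ng/ml PMA, 72 h) were given LPS 100 ng/ml together with compound (10 μM) for 6 h. CCL2 and TNFα mRNA were measured by qPCR after TRIZOL RNA extraction and reverse transcription. Three biological samples per group, mean ± SD.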

[17] = organism: Homo sapiens; assay: Agonist activity at LXR in human U937 cells assessed as downregulation of LPS-induced TNFalpha mRNA expression at 10 uM after 6 hrs by qPCR analysis; format: cell-based
Outline: as §5

Compound | Activity [1] | Activity [2] | Activity [3] | Activity [4] | Activity [5] | Activity [6] | Activity [7] | Activity [8] | Activity [9] | Activity [10] | Activity [11] | Efficacy [12] [%] | Efficacy [13] [%] | EC50 [14] | EC50 [15] | Activity [16] | Activity [17]
CC[C@H](C[C@@H](O)[C@@H](C)[C@H]1CC[C@H]2[C@@H]3CC=C4C[C@@H](O)CC[C@]4(C)[C@H]3CC[C@]12C)C(C)C | inactive | Not Active | Not Active | Active | Not Active | Not Active | Not Active | inactive | Not Active | Active |  |  |  |  |  |  | 
CC(C)[C@@H](C)[C@H]1O[C@@H]1[C@@H](C)[C@H]1CC[C@H]2C3=CC=C4C[C@@H](O)CC[C@]4(C)[C@H]3CC[C@]12C | inactive | Not Active | Not Active |  | Not Active | Not Active | Not Active | inactive | Not Active |  | Active | 93.2 | 30.4 |  |  |  | 
CC[C@H](C[C@H](O)[C@@H](C)[C@H]1CC[C@H]2[C@@H]3CC=C4C[C@@H](O)CC[C@]4(C)[C@H]3CC[C@]12C)C(C)C |  | Not Active | Not Active |  | Not Active | Not Active | Not Active |  | Not Active |  |  |  |  | Not Active | Not Active |  | 
CC(C)[C@@H](C)C[C@H](O)[C@@H](C)[C@H]1CC[C@H]2C3=CC=C4C[C@@H](O)CC[C@]4(C)[C@H]3CC[C@]12C | inactive | Not Active | Not Active | Active | Not Active | Not Active | Not Active | inactive | Not Active |  | Active |  |  |  |  | Active | 
CC[C@@H](C(C)C)[C@@H](O)C[C@@H](C)[C@H]1CC[C@H]2[C@@H]3CC=C4C[C@@H](O)CC[C@]4(C)[C@H]3CC[C@]12C |  | Not Active | Not Active | Active | Not Active | Not Active | Not Active |  | Not Active |  |  |  |  | Not Active | Not Active |  | 
CC(C)[C@@H](C)C[C@@H](O)[C@@H](C)[C@H]1CC[C@H]2C3=CC=C4C[C@@H](O)CC[C@]4(C)[C@H]3CC[C@]12C |  | Not Active | Not Active | Active | Not Active | Not Active | Not Active |  | Not Active |  |  |  |  | Not Active | Not Active |  | 
CC(C)[C@@H](C)[C@@H](O)C[C@@H](C)[C@H]1CC[C@H]2C3=CC=C4C[C@@H](O)CC[C@]4(C)[C@H]3CC[C@]12C | inactive | Not Active | Not Active | Active | Not Active | Not Active | Not Active | inactive | Not Active |  | Active | 159 |  | Not Active |  | Active | Active
